ChEMBL document CHEMBL4364256, “Design, synthesis and biological evaluation of antimicrobial diarylimine and -amine compounds targeting the interaction between the bacterial NusB and NusE proteins” (Eur J Med Chem, 2019)
Values after ≈ are worked out from the molar mass of the structure shown.

Tests used:
Streptococcus pneumoniae = test: Antimicrobial activity against Streptococcus pneumoniae ATCC 49619 incubated for 20 hrs by microdilution method; format: functional; details: ATCC 49619, 20 h
How it was run: (§1)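 Broth microdilution MIC testing done following CLSI guidelines.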

Staphylococcus aureus [1] = test: microbe, parasite or virus in culture; details: ATCC 29213, 20 h
Acinetobacter baumannii = test: Antimicrobial activity against Acinetobacter baumannii ATCC 19606 incubated for 20 hrs by microdilution method; format: functional; details: ATCC 19606 = CIP 70.34 = JCM 6841, 20 h; how it was run: as §1
[2] = microbe, parasite or virus in culture; details: Enterobacter cloacae, ATCC 13047, 20 h
Bacillus subtilis = test: Inhibition of N-terminal LgBiT-fused Bacillus subtilis NusB expressed in Escherichia coli BL21(DE3)pLysS interaction with C- terminal SmBiT-fused Bacillus subtilis NusE expressed in Escherichia coli BL21(DE3)pLysS at 100 uM preincubated for 10 mins followed by NusE addition and measured after 10 mins by nano-glo luciferase assay relative to control
How it was run: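 NusB and NusE were mixed 1:1 at 1 µM in PBS, with compound at 100 µM. The read-out was percent inhibition of the NusB-NusE interaction.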

Enterococcus faecium = test: Antimicrobial activity against Enterococcus faecium ATCC 19433 incubated for 20 hrs by microdilution method; format: functional; details: ATCC 19433, 20 h; how it was run: as §1
Staphylococcus aureus [3] = test: microbe, parasite or virus in culture; details: ATCC 25923, 20 h
Pseudomonas aeruginosa = test: Antimicrobial activity against Pseudomonas aeruginosa ATCC 27853 incubated for 20 hrs by microdilution method; format: functional; details: ATCC 27853, 20 h; how it was run: as §1
[4] = test system: Enterococcus casseliflavus; test: Antimicrobial activity against Enterococcus casseliflavus ATCC 25788 incubated for 20 hrs by microdilution method; format: functional; details: ATCC 25788, 20 h; how it was run: as §1
[5] = Antimicrobial activity against Staphylococcus saprophyticus ATCC 15305 incubated for 20 hrs by microdilution method; format: functional, Staphylococcus saprophyticus subsp. saprophyticus; details: ATCC 15305, 20 h; how it was run: as §1
Streptococcus agalactiae = test: Antimicrobial activity against Streptococcus agalactiae ATCC 12386 incubated for 20 hrs by microdilution method; format: functional; details: ATCC 12386, 20 h; how it was run: as §1

Row | SMILES | MIC (Streptococcus pneumoniae) | MIC (Staphylococcus aureus [1]) | MIC (Acinetobacter baumannii) | MIC [2] | inhibition (Bacillus subtilis) | MIC (Enterococcus faecium) | MIC (Staphylococcus aureus [3]) | MIC (Pseudomonas aeruginosa) | MIC [4] | MIC [5] | MIC (Streptococcus agalactiae)
1 | O=[N+]([O-])c1ccc(O)c(/C=N/c2cccc(C(F)(F)F)c2)c1 | 32 µg/mL (≈ 103 µM) | 64 µg/mL (≈ 206 µM) | 256 µg/mL (≈ 825 µM) | 256 µg/mL (≈ 825 µM) | 56.2% | > 256 µg/mL | 16 µg/mL (≈ 51.6 µM) | > 256 µg/mL | – | – | –
2 | O=[N+]([O-])c1ccc(O)c(/C=N/c2ccccc2O)c1 | 64 µg/mL (≈ 248 µM) | 16 µg/mL (≈ 62 µM) | 128 µg/mL (≈ 496 µM) | > 256 µg/mL | 57.7% | > 256 µg/mL | 4 µg/mL (≈ 15.5 µM) | > 256 µg/mL | – | – | –
3 | O=[N+]([O-])c1ccc(O)c(/C=N/c2ccc(O)cc2)c1 | 64 µg/mL (≈ 248 µM) | 8 µg/mL (≈ 31 µM) | > 256 µg/mL | > 256 µg/mL | 89.1% | > 256 µg/mL | 4 µg/mL (≈ 15.5 µM) | > 256 µg/mL | – | – | –
4 | CC(C)(C)c1cccc(/N=C/c2cc([N+](=O)[O-])ccc2O)c1 | 256 µg/mL (≈ 858 µM) | 16 µg/mL (≈ 53.6 µM) | 128 µg/mL (≈ 429 µM) | > 256 µg/mL | 51.3% | > 256 µg/mL | 4 µg/mL (≈ 13.4 µM) | > 256 µg/mL | – | – | –
5 | O=[N+]([O-])c1ccc(O)c(/C=N/c2ccccc2C(F)(F)F)c1 | 32 µg/mL (≈ 103 µM) | 16 µg/mL (≈ 51.6 µM) | > 256 µg/mL | > 256 µg/mL | 53.1% | 256 µg/mL (≈ 825 µM) | 8 µg/mL (≈ 25.8 µM) | > 256 µg/mL | – | – | –
6 | CN[C@H](CC(C)C)C(=O)N[C@H]1C(=O)N[C@@H](CC(N)=O)C(=O)N[C@H]2C(=O)N[C@H]3C(=O)N[C@H](C(=O)N[C@H](C(=O)O)c4cc(O)cc(O)c4-c4cc3ccc4O)[C@H](O)c3ccc(c(Cl)c3)Oc3cc2cc(c3O[C@@H]2O[C@H](CO)[C@@H](O)[C@H](O)[C@H]2O[C@H]2C[C@](C)(N)[C@H](O)[C@H](C)O2)Oc2ccc(cc2Cl)[C@H]1O [VANCOMYCIN] | 0.5 µg/mL (≈ 0.345 µM) | – | > 256 µg/mL | > 256 µg/mL | – | – | 1 to 2 µg/mL (≈ 0.69 to 1.38 µM) | > 256 µg/mL | 4 µg/mL (≈ 2.76 µM) | 1 µg/mL (≈ 0.69 µM) | 0.5 µg/mL (≈ 0.345 µM)

Second part, led by results:

Row | MIC (Streptococcus pneumoniae) | MIC (Staphylococcus aureus [1]) | MIC (Acinetobacter baumannii) | MIC [2] | inhibition (Bacillus subtilis) | MIC (Enterococcus faecium) | MIC (Staphylococcus aureus [3]) | MIC (Pseudomonas aeruginosa) | SMILES | MIC [4] | MIC [5] | MIC (Streptococcus agalactiae)
7 | 16 µg/mL (≈ 54.4 µM) | 4 µg/mL (≈ 13.6 µM) | 256 µg/mL (≈ 870 µM) | > 256 µg/mL | 47.4% | 16 µg/mL (≈ 54.4 µM) | 4 µg/mL (≈ 13.6 µM) | > 256 µg/mL | O=[N+]([O-])c1ccc(O)c(CNc2cccc3ccccc23)c1 | – | – | –
8 | 8 µg/mL (≈ 29.8 µM) | 16 µg/mL (≈ 59.6 µM) | 128 µg/mL (≈ 477 µM) | > 256 µg/mL | 47.7% | 16 µg/mL (≈ 59.6 µM) | 16 µg/mL (≈ 59.6 µM) | > 256 µg/mL | C#Cc1cccc(NCc2cc([N+](=O)[O-])ccc2O)c1 | – | – | –
9 | 256 µg/mL (≈ 991 µM) | 64 µg/mL (≈ 248 µM) | > 256 µg/mL | > 256 µg/mL | 96.3% | > 256 µg/mL | 16 µg/mL (≈ 62 µM) | > 256 µg/mL | O=[N+]([O-])c1ccc(O)c(/C=N/c2cccc(O)c2)c1 | – | – | –
10 | 8 µg/mL (≈ 30.5 µM) | 32 µg/mL (≈ 122 µM) | > 256 µg/mL | > 256 µg/mL | 44.7% | 32 µg/mL (≈ 122 µM) | 64 µg/mL (≈ 244 µM) | > 256 µg/mL | C#Cc1cccc(NCc2cc(CC#N)ccc2O)c1 | – | – | –
